# From ChEMBL document CHEMBL1145471, “Small molecule regulators of autophagy identified by an image-based high-throughput screen” (Proc Natl Acad Sci U S A, 2007)
# Key:
# Format in all cases: functional
# H4 [1] = assay: Increase in light chain 3-GFP+ autophagosome vesicle intensity per cell in human H4 cells at 11.3 uM after 24 hrs by high throughput fluorescence microscopy relative to control
# In short: (§1)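 H4 cells stably expressing LC3-GFP, seeded in 96-well plates and exposed to compound for 24 h; fixed in 4% paraformaldehyde, nuclei stained with 3 μg/ml DAPI. Automated fluorescence microscopy scored number, size and intensity of LC3-GFP spots; values expressed relative to DMSO-treated wells, rapamycin positive control. Triplicate wells, mean ± SD; experiments repeated three times.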
# H4 [2] = assay: Increase in light chain 3-GFP+ autophagosome vesicle area per cell in human H4 cells at 11.3 uM after 24 hrs by high throughput fluorescence microscopy relative to control; in short: as §1
# H4 [3] = assay: Induction of light chain 3-GFP level in human H4 cells at 7.4 uM after 24 hrs by high throughput fluorescence microscopy relative to control
# In short: (§2)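 H4 cells stably expressing LC3-GFP, kept in DMEM/10% FBS at 37°C, 5% CO2, were seeded in 96-well plates and exposed to compound for 24 h. Cells were then fixed in 4% paraformaldehyde and stained with 3 μg/ml DAPI. Automated fluorescence microscopy scored the number, size and intensity of LC3-GFP spots. Values are percent of DMSO wells, in triplicate, mean ± SD. Rapamycin served as positive control.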
# H4 [4] = assay: Increase in light chain 3-GFP+ autophagosome vesicle number per cell in human H4 cells at 7.4 uM after 24 hrs by high throughput fluorescence microscopy relative to control; in short: as §2
# H4 [5] = assay: Decrease in FYVE-RFP+ vesicle intensity per cell in human H4 cells after 8 hrs relative to control; parameters: concentration or dose not given beside the values
# In short: (§3)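 H4 cells stably expressing FYVE-RFP (H4-FYVE), grown in DMEM with 10% FBS, penicillin/streptomycin and 2 mM L-glutamine at 37°C, 5% CO2, seeded in 96-well plates and exposed to compound. Fixed in 4% paraformaldehyde, nuclei stained with 3 μg/ml DAPI, FYVE-RFP+ vesicles quantified by high-throughput fluorescence microscopy against DMSO control. Triplicate wells, mean ± SD.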
# H4 [6] = assay: Increase in light chain 3-GFP+ autophagosome vesicle number per cell in human H4 cells at 9.0 uM after 24 hrs by high throughput fluorescence microscopy relative to control
# In short: (§4)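 H4 cells stably expressing LC3-GFP, grown in DMEM with 10% FBS, penicillin/streptomycin and 2 mM L-glutamine at 37°C, 5% CO2. Cells were seeded in 96-well plates and exposed to library compounds at 3–12 μM for 24 h, then fixed in 4% paraformaldehyde and stained with 3 μg/ml DAPI. LC3-GFP spot number, size and intensity were measured by high-throughput fluorescence microscopy and expressed relative to DMSO. Triplicates, mean ± SD.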
# H4 [7] = assay: Increase in long-lived protein degradation in human H4 cells after 4 hrs relative to control; parameters: concentration or dose not given beside the values
# H4 [8] = assay: Increase in long-lived protein degradation in human H4 cells after 1 hr relative to control; parameters: concentration or dose not given beside the values
# H4 [9] = assay: Increase in light chain 3-GFP+ autophagosome vesicle intensity per cell in human H4 cells at 9.0 uM after 24 hrs by high throughput fluorescence microscopy relative to control
# In short: (§5)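 H4 cells stably expressing LC3-GFP were grown in DMEM with 10% FBS and 2 mM L-glutamine at 37°C, 5% CO2. They were exposed to each compound for 24 h, with DMSO as negative and rapamycin as positive control. Cells were then fixed in 4% paraformaldehyde and stained with 3 μg/ml DAPI. High-throughput fluorescence imaging scored LC3-GFP spot number, size and intensity, expressed relative to DMSO. Mean ± SD of triplicates; experiments repeated three times.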
# H4 [10] = assay: Increase in long-lived protein degradation in human H4 cells after 2 hrs relative to control; parameters: concentration or dose not given beside the values
# H4 [11] = assay: Induction of light chain 3-GFP level in human H4 cells at 9.0 uM after 24 hrs by high throughput fluorescence microscopy relative to control; in short: as §4
# H4 [12] = assay: Decrease in FYVE-RFP+ vesicle intensity per cell in human H4 cells after 4 hrs relative to control; parameters: concentration or dose not given beside the values; in short: as §3
# H4 [13] = assay: Increase in long-lived protein degradation in human H4 cells after 24 hrs relative to control; parameters: concentration or dose not given beside the values
# H4 [14] = assay: Decrease in FYVE-RFP+ vesicle intensity per cell in human H4 cells after 2 hrs relative to control; parameters: concentration or dose not given beside the values; in short: as §3
# H4 [15] = assay: Increase in light chain 3-GFP+ autophagosome vesicle area per cell in human H4 cells at 9.0 uM after 24 hrs by high throughput fluorescence microscopy relative to control
# In short: (§6)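 H4 cells stably expressing LC3-GFP, seeded in 96-well plates and exposed to compound for 24 h; screening concentrations were 3–12 μM, with rapamycin 0.22 μM and bafilomycin A1 0.40 μM. Cells fixed in 4% paraformaldehyde and stained with 3 μg/ml DAPI. Number, size and intensity of LC3-GFP spots measured by high-throughput fluorescence microscopy and expressed as percent of DMSO-treated wells. Rapamycin was the positive control. Triplicate wells, mean ± SD; experiments repeated three times.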
# H4 [16] = assay: Increase in light chain 3-GFP+ autophagosome vesicle intensity per cell in human H4 cells at 6.4 uM after 24 hrs by high throughput fluorescence microscopy relative to control; in short: as §5
# H4 [17] = assay: Increase in light chain 3-GFP+ autophagosome vesicle number per cell in human H4 cells at 6.4 uM after 24 hrs by high throughput fluorescence microscopy relative to control; in short: as §5
# H4 [18] = assay: Induction of light chain 3-GFP level in human H4 cells at 6.4 uM after 24 hrs by high throughput fluorescence microscopy relative to control; in short: as §4
# H4 [19] = assay: Increase in light chain 3-GFP+ autophagosome vesicle area per cell in human H4 cells at 6.4 uM after 24 hrs by high throughput fluorescence microscopy relative to control; in short: as §6
# H4 [20] = assay: Increase in light chain 3-GFP+ autophagosome vesicle area per cell in human H4 cells at 7.6 uM after 24 hrs by high throughput fluorescence microscopy relative to control; in short: as §6
# H4 [21] = assay: Induction of light chain 3-GFP level in human H4 cells at 7.6 uM after 24 hrs by high throughput fluorescence microscopy relative to control; in short: as §4
# H4 [22] = assay: Increase in light chain 3-GFP+ autophagosome vesicle intensity per cell in human H4 cells at 7.6 uM after 24 hrs by high throughput fluorescence microscopy relative to control; in short: as §5
# H4 [23] = assay: Increase in light chain 3-GFP+ autophagosome vesicle number per cell in human H4 cells at 7.6 uM after 24 hrs by high throughput fluorescence microscopy relative to control; in short: as §5
# H4 [24] = assay: Increase in light chain 3-GFP+ autophagosome vesicle area per cell in human H4 cells at 13.2 uM after 24 hrs by high throughput fluorescence microscopy relative to control; in short: as §1
# H4 [25] = assay: Increase in light chain 3-GFP+ autophagosome vesicle number per cell in human H4 cells at 13.2 uM after 24 hrs by high throughput fluorescence microscopy relative to control; in short: as §1
# H4 [26] = assay: Induction of light chain 3-GFP level in human H4 cells at 13.2 uM after 24 hrs by high throughput fluorescence microscopy relative to control; in short: as §2
# H4 [27] = assay: Increase in light chain 3-GFP+ autophagosome vesicle intensity per cell in human H4 cells at 13.2 uM after 24 hrs by high throughput fluorescence microscopy relative to control; in short: as §1
Compound,Activity (H4 [5]) [%],Activity (H4 [7]) [%],Activity (H4 [8]) [%],Activity (H4 [10]) [%],Activity (H4 [12]) [%],Activity (H4 [13]) [%],Activity (H4 [14]) [%],also measured
C[C@@]1(CO)[C@H](O)CC[C@@]2(C)[C@H]1CC[C@H]1C[C@@H]3C[C@@]12CC[C@]3(O)CO [APHIDICOLIN],,,,,,,,Activity (H4 [1]): 350.13%; Activity (H4 [2]): 275.5%; Activity (H4 [3]): 73.06%; Activity (H4 [4]): 216.53%
O=C(Nc1ccccc1)c1cc([N+](=O)[O-])ccc1Cl,29.9,93.22,106.33,87.58,44.5,89.29,40.32,Activity (H4 [6]): 128.11%; Activity (H4 [9]): 166.91%; Activity (H4 [11]): 105.38%; Activity (H4 [15]): 137.98%
CNC(=O)[C@H](Cc1c[nH]c2ccccc12)NC(=O)[C@@H](CC(=O)NO)CC(C)C [ILOMASTAT],25.77,104.88,129.48,115.08,32.3,107.46,30.69,Activity (H4 [16]): 196.42%; Activity (H4 [17]): 154.31%; Activity (H4 [18]): 143.94%; Activity (H4 [19]): 171.42%
Oc1ccc(-c2nc(-c3ccc(F)cc3)c(-c3ccncc3)[nH]2)cc1 [SB-202190],,,,,,,,Activity (H4 [20]): 160.87%; Activity (H4 [21]): 91.14%; Activity (H4 [22]): 169.71%; Activity (H4 [23]): 151.97%
O[C@H]1[C@H](O)[C@@H](O)CN2CC[C@H](O)[C@H]12 [CASTANOSPERMINE],36.45,88.75,83.53,84.26,40.02,85.6,37.35,Activity (H4 [24]): 174.29%; Activity (H4 [25]): 156.81%; Activity (H4 [26]): 157.35%; Activity (H4 [27]): 171.2%
